We go through two molecules from ChEMBL document CHEMBL1153337, “Small molecule antagonists of the gonadotropin-releasing hormone (GnRH) receptor: structure-activity relationships of small heterocyclic groups appended to the 2-phenyl-4-piperazinyl-benzimidazole template” (Bioorg Med Chem Lett, 2009).

SMILES strings stand for the structures. Values after ≈ are worked out from the molar mass of the structure shown. A value given as a limit tells only on which side of the number the result lay.

Data set [1] has as its target T1, Gonadotropin-releasing hormone receptor (Homo sapiens, UniProt P30968).
T1 sequence (P30968 whole entry): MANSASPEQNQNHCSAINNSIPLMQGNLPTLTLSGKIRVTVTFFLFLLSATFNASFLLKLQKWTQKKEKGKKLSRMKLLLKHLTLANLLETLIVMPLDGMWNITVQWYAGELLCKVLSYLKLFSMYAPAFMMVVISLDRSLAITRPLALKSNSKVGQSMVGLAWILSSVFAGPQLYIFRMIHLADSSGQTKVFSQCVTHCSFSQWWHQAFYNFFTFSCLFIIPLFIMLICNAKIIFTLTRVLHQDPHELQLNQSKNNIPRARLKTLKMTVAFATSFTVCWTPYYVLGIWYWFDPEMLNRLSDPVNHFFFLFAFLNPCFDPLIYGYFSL
The data set can be described thus: Antagonist activity at human recombinant GnRH receptor expressed in HEK293 cells assessed as reduction in (D-Trp6)-GnRH-stimulated IP production by whole cell assay. The class given is functional, cell-based. Summed up:
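Whole-cell assay, cells stimulated with (D-Trp6)-GnRH; compound-driven reduction of inositol phosphate read as IC50.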

Data set [2] concerns the target T2, Gonadotropin-releasing hormone receptor (Rattus norvegicus, UniProt P30969).
T2 sequence (P30969 whole entry): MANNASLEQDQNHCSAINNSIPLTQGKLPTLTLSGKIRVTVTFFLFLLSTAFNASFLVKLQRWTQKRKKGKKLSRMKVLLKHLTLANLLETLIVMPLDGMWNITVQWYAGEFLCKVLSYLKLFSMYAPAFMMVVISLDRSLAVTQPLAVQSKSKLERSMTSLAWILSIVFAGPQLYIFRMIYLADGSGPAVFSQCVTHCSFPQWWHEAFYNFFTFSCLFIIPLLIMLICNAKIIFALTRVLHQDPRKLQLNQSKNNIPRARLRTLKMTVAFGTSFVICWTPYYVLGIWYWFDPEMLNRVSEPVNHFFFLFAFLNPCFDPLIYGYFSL
The data set can be described thus: Displacement of [125I]-(D-Trp6)-GnRH from rat GnRH receptor. Summed up:
(§1)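 Competition binding at overexpressed human or rat GnRH receptors against 125I-(D-Trp6)-GnRH; IC50 averaged from two independent experiments run in triplicate.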

Data set [3] in a line: Metabolic stability in rat liver microsomes assessed as half life. The class given is ADME, Microsome.
For data set [4], the target named is T1, Gonadotropin-releasing hormone receptor. The data set is described as follows: Displacement of [125I]-(D-Trp6)-GnRH from human GnRH receptor. In short, it runs like this: as §1
Data set [5] deals with Rattus norvegicus. The data set is described as follows: Oral bioavailability in orchidectomized Sprague-Dawley rat at 20 mg/kg after 1 day. The data set is classed as ADME, organism-based. The note with it: in vivo, 24 h. In short, it runs like this:
(§2)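 Orchidectomized SD rats, single oral dose of 20 mg/kg in 0.4 N HCl/2% TWEEN 80; iv arm 1 mg/kg in 20% DMSO/PEG 200 for bioavailability; one-day PK study.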

In a further data set the target is CYP2C9 (Homo sapiens, UniProt P11712). The data set is described as follows: Inhibition of CYP2C9 at 3 uM. The data set is classed as ADME.
Data set [6] concerns Rattus norvegicus. The data set is described as follows: AUC (0 to alpha) in orchidectomized Sprague-Dawley rat at 20 mg/kg, po after 1 day. The class given is ADME, organism-based, Plasma. More on the design: dose 20 mg/kg, route oral. Particulars: in vivo, 24 h. Summed up:
as §2

The nature of data set [7]: Solubility at pH 7.4. The class given is physicochemical. Particulars: buffer.
The nature of data set [8]: Half life in orchidectomized Sprague-Dawley rat at 20 mg/kg, po after 1 day. The data set is classed as ADME, organism-based. More on the design: dose 20 mg/kg, route oral. The note with it: male, in vivo. In short, it runs like this:
as §2

Data set [9] in a line: Reduction in leutinizing hormone release in (D-Trp6)-GnRH-stimulated rat primary pituitary cells by RIA. The data set is classed as functional, cell-based. Particulars: Pituitary gland cell. Summed up:
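Primary rat pituitary cells stimulated with (D-Trp6)-GnRH; compound-driven reduction of LH release read as IC50.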

The next data set deals with CYP3A4 (Homo sapiens, UniProt P08684). The data set is described as follows: Inhibition of CYP3A4 at 3 uM. The class given is ADME.
Data set [10] can be described thus: Volume of distribution at steady state in orchidectomized Sprague-Dawley rat at 1 mg/kg, iv after 1 day. The data set is classed as ADME, organism-based. Particulars: male, in vivo, read-out: Vdss. More on the design: dose 1 mg/kg, route intravenous. Summed up:
(§3)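 Orchidectomized SD rats, single iv dose of 1 mg/kg in 20% DMSO/PEG 200; one-day PK study.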

Data set [11] can be described thus: Half life in orchidectomized Sprague-Dawley rat at 1 mg/kg, iv after 1 day. The class given is ADME, organism-based. More on the design: dose 1 mg/kg, route intravenous. Particulars: male, in vivo. Summed up:
as §3

Another data set addresses CYP2D6 (Homo sapiens, UniProt P10635). The data set is described as follows: Inhibition of CYP2D6 at 3 uM. The class given is ADME.
A short description of data set [12]: Oral bioavailability in orchidectomized Sprague-Dawley rat at 30 mg/kg after 1 day. The class given is ADME, organism-based. The note with it: male, in vivo. Summed up:
(§4)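 Orchidectomized SD rats, single oral dose of 30 mg/kg in PEG 400; iv arm 1 mg/kg in 20% DMSO/PEG 200 for bioavailability; one-day PK study.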

The subject of data set [13] is Rattus norvegicus. The data set is described as follows: Change in serum leutinizing hormone level in orchidectomized rat at 30 mg/kg, po after 4 hrs relative to control. The class given is functional. Summed up:
(§5)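 Orchidectomized rats (stable elevated LH after testosterone feedback removal), oral gavage 30 mg/kg in PEG 400 vs vehicle cohort, n = 6 per group; serum LH sampled over 24 h, relative LH with t = 0 set to 100; change = treated minus vehicle average.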

The subject of data set [14] is Rattus norvegicus. The data set can be described thus: Change in serum leutinizing hormone level in orchidectomized rat at 30 mg/kg, po after 6 hrs relative to control. The data set is classed as functional. Summed up:
as §5

Data set [15] in a line: Half life in orchidectomized Sprague-Dawley rat at 30 mg/kg, po after 1 day. The class given is ADME, organism-based. Set-up: dose 30 mg/kg, route oral. The note with it: male, in vivo. In short, it runs like this: as §4
The subject of data set [16] is Rattus norvegicus. The data set is described as follows: Change in serum leutinizing hormone level in orchidectomized rat at 30 mg/kg, po after 24 hrs relative to control. The data set is classed as functional. Summed up:
as §5

Data set [17] has as its system Rattus norvegicus. The data set can be described thus: Change in serum leutinizing hormone level in orchidectomized rat at 30 mg/kg, po after 0.5 hrs relative to control. The data set is classed as functional. Summed up:
as §5

Data set [18] can be described thus: Clearance in orchidectomized Sprague-Dawley rat at 1 mg/kg, iv after 1 day. The data set is classed as ADME, organism-based. Set-up: dose 1 mg/kg, route intravenous. Particulars: male, in vivo. Summed up: as §3
In data set [19] the test system is Rattus norvegicus. The data set can be described thus: Change in serum leutinizing hormone level in orchidectomized rat at 30 mg/kg, po after 1 hr relative to control. The data set is classed as functional. In short, it runs like this: as §5
Data set [20] is described as follows: AUC (0 to alpha) in orchidectomized Sprague-Dawley rat at 30 mg/kg, po after 1 day. The class given is ADME, organism-based. Set-up: dose 30 mg/kg, route oral. Particulars: male, plasma. Summed up: as §4
For data set [21], the system named is Rattus norvegicus. The data set is described as follows: Change in serum leutinizing hormone level in orchidectomized rat at 30 mg/kg, po after 2 hrs relative to control. The class given is functional. In short, it runs like this:
as §5

Sequence of CYP2C9 (P11712 whole entry): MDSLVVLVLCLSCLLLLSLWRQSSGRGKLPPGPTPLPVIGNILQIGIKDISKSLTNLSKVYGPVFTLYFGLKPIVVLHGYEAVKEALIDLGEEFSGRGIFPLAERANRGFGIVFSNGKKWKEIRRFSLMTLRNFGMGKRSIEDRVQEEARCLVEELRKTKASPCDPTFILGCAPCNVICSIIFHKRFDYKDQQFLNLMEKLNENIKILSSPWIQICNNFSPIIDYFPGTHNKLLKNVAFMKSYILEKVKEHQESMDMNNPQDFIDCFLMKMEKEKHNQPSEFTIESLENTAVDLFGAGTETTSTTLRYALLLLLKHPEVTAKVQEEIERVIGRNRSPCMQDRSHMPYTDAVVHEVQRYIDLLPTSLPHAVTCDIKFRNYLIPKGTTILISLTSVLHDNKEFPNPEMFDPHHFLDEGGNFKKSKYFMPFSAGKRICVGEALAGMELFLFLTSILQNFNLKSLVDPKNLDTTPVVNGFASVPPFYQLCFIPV
Sequence of CYP3A4 (P08684 whole entry): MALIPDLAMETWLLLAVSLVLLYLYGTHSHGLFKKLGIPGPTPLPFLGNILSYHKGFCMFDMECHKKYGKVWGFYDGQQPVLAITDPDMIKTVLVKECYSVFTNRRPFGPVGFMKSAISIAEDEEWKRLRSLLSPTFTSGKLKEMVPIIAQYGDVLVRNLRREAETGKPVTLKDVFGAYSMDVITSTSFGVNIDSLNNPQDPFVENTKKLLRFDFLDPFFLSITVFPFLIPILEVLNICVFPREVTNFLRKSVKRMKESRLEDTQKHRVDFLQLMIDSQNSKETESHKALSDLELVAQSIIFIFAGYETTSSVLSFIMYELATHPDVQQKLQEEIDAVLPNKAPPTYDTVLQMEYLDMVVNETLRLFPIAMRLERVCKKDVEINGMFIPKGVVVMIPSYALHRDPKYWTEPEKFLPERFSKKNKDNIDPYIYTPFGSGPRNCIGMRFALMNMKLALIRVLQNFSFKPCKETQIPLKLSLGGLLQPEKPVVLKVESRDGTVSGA
Sequence of CYP2D6 (P10635 whole entry): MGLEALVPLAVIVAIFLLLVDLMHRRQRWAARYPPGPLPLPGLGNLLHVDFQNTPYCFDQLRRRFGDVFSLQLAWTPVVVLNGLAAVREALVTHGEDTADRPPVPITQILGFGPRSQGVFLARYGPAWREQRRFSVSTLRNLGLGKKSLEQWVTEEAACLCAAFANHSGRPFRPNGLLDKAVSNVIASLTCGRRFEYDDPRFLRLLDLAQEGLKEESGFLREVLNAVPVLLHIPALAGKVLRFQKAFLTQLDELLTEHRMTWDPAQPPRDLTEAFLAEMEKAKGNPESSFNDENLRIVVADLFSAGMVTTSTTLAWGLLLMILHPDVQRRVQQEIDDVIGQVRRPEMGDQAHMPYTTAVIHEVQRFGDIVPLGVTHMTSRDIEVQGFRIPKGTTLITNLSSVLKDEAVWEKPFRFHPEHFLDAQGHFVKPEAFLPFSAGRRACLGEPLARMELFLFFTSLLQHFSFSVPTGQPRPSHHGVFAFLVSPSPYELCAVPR

Consider `CCCn1cc(CN2CCN(c3cccc4[nH]c(-c5ccc(C(C)(C)C)cc5)nc34)CC2)nc1C`, for which the IC50 in data set [1] stood at 43 nM; in data set [2], 41 nM; in data set [4], 18 nM; in [9] it was 240 nM. Moreover, the results for the half-life in data set [3], in [8] and in data set [11] were 25 min, 174 min and 54 min, respectively. This molecule showed a F with Rattus norvegicus [5] of 100%. The inhibition at 3 µM was determined as 19% on CYP2C9, 85% at CYP3A4 and 13% on CYP2D6. In the data set on Rattus norvegicus [6], the AUC was found to be 3830 ng·h/mL. For the same molecule, in data set [7], the concentration in solution (solubility) was 55 µg/mL (≈ 117 µM). For the same molecule, the Vd in [10] turned out to be 0.2 L/kg.

`CCn1cnc(CN2CCN(c3cccc4[nH]c(-c5ccc(C(C)(C)C)cc5)nc34)CC2)c1C`: the bioavailability in [12] was determined as 93%. Further, the Activity was 14.5 in the data set on Rattus norvegicus [13]; -32.3 in the data set on Rattus norvegicus [14]; -3.5 with Rattus norvegicus [16]; -0.2 with Rattus norvegicus [17]; -18 with Rattus norvegicus [19]; -52.8 in the data set with Rattus norvegicus [21]. For the same molecule, the IC50 in data set [1] worked out at 14 nM; in data set [2], 24 nM; in [4] it was 7 nM; in data set [9], 200 nM. The half-life in data set [15] was 222 min; in data set [3], 21 min; in [11] it was 18 min. The inhibition at 3 µM on CYP2C9 turned out to be 27%; on CYP3A4, 73%; at CYP2D6 it was 14%. In [7], this molecule displayed a solubility of more than 100 µg/mL. For the same molecule, the clearance in data set [18] is 134 mL/min/kg. Also, the Vd in data set [10] came to 2.7 L/kg. This molecule yielded an AUC at 24 h in data set [20] of 3440 ng·h/mL.
